In ChEMBL document CHEMBL4513216, “Probing the Open Global Health Chemical Diversity Library for Multistage-Active Starting Points for Next-Generation Antimalarials” (ACS Infect Dis, 2020) one finds cytotoxicity data, which are given here for 97 compounds.

A short description of this data set: Toxicity liver stage against HepG2, at 10uM. The class given is cell-based. Set-up: test concentration 10 uM, cell line HepG2-A16-CD81EGFP. As to conditions: human, HepG2-A16-CD81EGFP cells; read-out: INHIBITION
A digest of the protocol:
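Uninfected HepG2-A16-CD81EGFP cells, 3 × 10^3 per well, 1536-well, plated on prespotted compound at 10 μM final, parasite-free screening media added to match infected plates; puromycin 10 μM positive, DMSO 0.5% negative; run in parallel with 48 h PbLuc assay at 37 °C, 5% CO2; viability by CellTiter-Glo luminescence, normalized to controls.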
On to `CC(C)c1nc(CSc2nnc(C3CC3)n2CC(N)=O)no1`, for which the cytotoxicity at 10 µM was -147%. With `CC(C)(C)C(=O)N1CC[C@H]2NC(=O)N(c3ccc(F)cc3)C(=O)[C@H]21`, the cytotoxicity at 10 µM was -1.72%. In the case of `Cc1ccc(NC(=O)CC2NC(N3CCc4ccccc43)=NC2=O)cc1` (configuration not stated) it was 0.417%; in that of `O=C(Cn1cccn1)N1CCC(c2nnc(C(F)(F)F)o2)CC1`, -10.8%; in that of `Cc1ccccc1C(=O)N1CCC2(CCC(C(=O)NCC3CC3)O2)CC1` (configuration not stated), -3.28%. Consider `O=C(c1cscn1)N1CCC2(CC1)CCN(S(=O)(=O)c1ccccc1)C2`, for which the cytotoxicity at 10 µM was determined as 10.5%. Regarding `Cc1nc(NC(C)C)nc2c1CN(Cc1nccn1C)CC2`, the cytotoxicity at 10 µM was found to be 8.13%.

Turning to `CO[C@@H]1CC[C@H]2[C@H]1OCCN2S(=O)(=O)c1cn(C)cn1`, the cytotoxicity at 10 µM was determined as 5.32%. Consider `COCC1CC2(CCN(C(=O)c3oc4ccccc4c3C)CC2)CO1` (configuration not stated), for which the cytotoxicity at 10 µM is -141%. As for `CCOc1cc(=O)n2c(c1C(=O)OCc1ccc(F)cc1)CCCC2`, the cytotoxicity at 10 µM was found to be 3.51%. `c1cncc(OCc2noc3c2CN(Cc2ccoc2)CC3)c1`: the cytotoxicity at 10 µM was -8.33%. As for `CCN(CC)C(=O)c1ccn(COc2ccc(F)cc2F)n1`, the figure is 7.61%. As for `COc1cccc(CNC(=O)c2cc(C)nc(N3CCCC3)n2)c1`, the figure is 23.1%. Take `CCn1ccc(NS(=O)(=O)c2cccc(CSC)c2)n1`: the cytotoxicity at 10 µM was 10.4%. As for `Cc1cc(C(F)(F)F)nn1C(C)C(=O)NN1CCOCC1` (configuration not stated), the figure is -1.67%; as for `Cc1ccc(CNc2cc(C(=O)N3CCOCC3)nc(C)n2)cc1`, -1.61%.

`CC1CCN(C(=O)C2CC(=O)N(c3cnn(C(C)C)c3)C2)CC1` (configuration not stated): the cytotoxicity at 10 µM was -0.343%. In the case of `Cn1ccc(C(=O)N2CCC(c3cc(CCO)n(C)n3)C2)n1` (configuration not stated) it was -3.69%; in that of `Cc1ncsc1C(=O)N1CCC(c2ccc3c(NC(C)C)n[nH]c3n2)C1` (configuration not stated), 4.42%; in that of `CC(=O)N1CC(C(=O)N2CCCC(Cn3ccnc3C)C2)C1` (configuration not stated), 1.27%.

As to `Cc1ncsc1CN1CCOC(C)(C(=O)N2CCOCC2)C1` (configuration not stated), the cytotoxicity at 10 µM is -1.95%. Take `CNC(=O)C1(C)CN(c2nc(C)cc(C)n2)CCO1` (configuration not stated): the cytotoxicity at 10 µM came to 7.92%. In the case of `Cc1cc(Nc2ncccn2)nc(C2CCCN(CCO)C2)n1` (configuration not stated) it was 1.09%.

Turning to `COc1cc2cc3c(nc2cc1OC)OCCN(Cc1cccs1)C3`, the cytotoxicity at 10 µM was found to be 11.4%. In the case of `Cc1cnn(CC2CCN(CC(O)c3ccc(F)cc3)CC2)c1` (configuration not stated) it was -0.237%; in that of `CCC(c1ccncc1)N(C)S(C)(=O)=O` (configuration not stated), -5.98%.

Regarding `CCCn1c(NC(=O)CNC(=O)OCC)nc2ccccc21`, the cytotoxicity at 10 µM is -4.41%. Turning to `CC(=O)N1CCN(c2ccccc2CNc2cncc(C)c2)CC1`, the cytotoxicity at 10 µM stood at 2.22%.

In the case of `OC1CCN(c2nc(-c3ccccc3)no2)CC1`, the cytotoxicity at 10 µM is -9.57%. In the case of `Cn1cc(CNC2CCCOc3c(Cl)cccc32)cn1` (configuration not stated) it was 10.7%.

With `CCC1(CC)CC(=O)N(CC(O)c2cc(F)ccc2F)C1=O` (configuration not stated), the cytotoxicity at 10 µM was -4.42%.

Consider `CCN(CC)CCn1cc(NC(=O)c2ccccc2OC)cn1`, for which the cytotoxicity at 10 µM is 7.04%. As for `O=S1(=O)CCC(c2nnc(-c3cnc4onc(C5CC5)c4c3)o2)C1` (configuration not stated), the figure is 5.89%; as for `COCCCN(C)c1nc(-c2ccncc2)nc(C)c1C`, 2.8%; as for `COc1ccc(Cl)cc1CS(=O)(=O)Cc1nc(C2CC2)no1`, 3.43%.

Turning to `Cc1noc(C(C)Nc2ccc3oc(=O)[nH]c3c2)n1` (configuration not stated), the cytotoxicity at 10 µM is -2.27%. In the case of `CC(C)S(=O)(=O)C(C)C(=O)NCc1ccccc1COc1ccccc1` (configuration not stated) it was 12.1%.

In the case of `NC(=O)C1CCN(c2ncccc2C(=O)N2CCc3ccccc32)C1` (configuration not stated), the cytotoxicity at 10 µM is -5.78%.

As for `CCOc1cccc(C(C)NC(=O)N2CCC3(CC2)OCCO3)c1` (configuration not stated), the cytotoxicity at 10 µM amounted to 0.322%. As for `CCN(CC)c1ncc(CNC2CCc3nc(C(C)C)nn3C2)s1` (configuration not stated), the figure is 4.24%; as for `Cc1cc(F)ccc1S(=O)(=O)N(C)CC(N)=O`, 1.38%. As for `CCS(=O)(=O)CC(=O)NC(c1ccccc1)C1CCCC1` (configuration not stated), the figure is -137%; as for `N#Cc1ncn(CCC(=O)Nc2ccccc2F)n1`, -150%; as for `O=C(NCc1ccncc1)c1ccc(Cl)cc1F`, 0.55%. For the compound `O=C(Nc1cccc(CN2CCOC2=O)c1)N1CCCCCC1`, the cytotoxicity at 10 µM is 18.6%.

Turning to `CC(OCC(F)(F)F)C(=O)NCCN(C)C` (configuration not stated), the cytotoxicity at 10 µM was -3.17%.

Turning to `CN(CC(=O)NC(C)(C)C)Cc1nc(-c2ccccc2)c[nH]1`, the cytotoxicity at 10 µM was -2.23%. For the compound `O=C(C[S+]([O-])Cc1ccc(F)cc1Cl)N1CCc2sccc2C1` (configuration not stated), the cytotoxicity at 10 µM is -2.22%. Consider `Cc1nccc(CNC(=O)N2CCN(Cc3ccccc3)C[C@H]2C)n1`, for which the cytotoxicity at 10 µM is -128%. Take `COCCN1CCC(Nc2c(F)cc(C#N)cc2F)CC1`: the cytotoxicity at 10 µM is -5.41%. For the compound `Cc1cnn(C2CN(Cc3nnc(C4CC4)o3)C2)c1`, the cytotoxicity at 10 µM was -6.49%. Take `CC(Nc1ccc(CCN2CCCCC2)cc1)C(=O)N(C)CCC#N` (configuration not stated): the cytotoxicity at 10 µM was determined as 7.61%. As to `CCCN1CCCN(C(=O)C(CC)N2CCCC2=O)CC1` (configuration not stated), the cytotoxicity at 10 µM is -6.17%. `C[S+]([O-])c1nncn1CC(=O)c1cccc(Cl)c1` (configuration not stated): the cytotoxicity at 10 µM is -1.02%. In the case of `Cc1cccc(NC(=O)[C@@H]2CCCN2CC(=O)N2CCCCCC2)n1` it was 20.3%; in that of `CC(C)c1nc(CN(C)CC2CCN(CCO)CC2)no1`, -4.32%; in that of `CC(=O)N1CCN(CCNS(=O)(=O)c2ccc(C)c(F)c2)CC1`, -1.84%.

Consider `Cc1ccc(C(F)(F)F)cc1C(=O)N[C@H]1CN(CCO)C[C@@H]1C1CC1`, for which the cytotoxicity at 10 µM turned out to be 0.292%. In the case of `COc1nccc(N2CC[C@@H](N3CCN(C)CC3)[C@H](O)C2)c1C#N` it was -147%. As for `Nc1nc(CCCNC(=O)c2ccc(C3CCCNC3)cc2)cs1` (configuration not stated), the cytotoxicity at 10 µM was found to be 2.77%. `CC1(c2ccccc2)CCCN(C(=O)c2ccn3nnnc3c2)C1` (configuration not stated): the cytotoxicity at 10 µM turned out to be 22.6%. As for `COc1cccc([C@@H]2CCN(Cc3cccc(C)n3)C[C@H]2O)c1`, the figure is 2.22%. For the compound `Cc1nc(C2CCNCC2)cc(N(C)CCc2cn[nH]c2)n1`, the cytotoxicity at 10 µM was -1.54%. As for `CC(NC1CCSCC1)c1ccccc1-n1cccn1` (configuration not stated), the figure is -2.24%; as for `COCCn1cncc1Cn1cccc(C(F)(F)F)c1=O`, -19.2%. In the case of `COc1cccc(CN(C)C(C)c2ccco2)c1OCCn1ccnc1` (configuration not stated) it was -0.7%; in that of `CCN(C)S(=O)(=O)N1CCCC(CO)(CC=C(C)C)C1` (configuration not stated), -3.41%; in that of `COc1c(C)cnc(CN(C)C(=O)c2ccc(C3CCCO3)s2)c1C` (configuration not stated), 9.5%. In the case of `CCCn1c(C)c(CC(=O)NCCOC)c2c1CC(C)(C)CC2=O` it was -1.01%; in that of `CSCCC(O)C(=O)N1CCCN(Cc2cccnc2)CC1` (configuration not stated), 8.2%; in that of `CC1(C)OC(=O)N(CCCC(=O)c2ccc(F)cc2)C1=O`, -4.87%.

With `Cn1ccc2c(-c3cc(N4CCOCC4)ncn3)ccnc21`, the cytotoxicity at 10 µM is 2.64%.

As for `CN(C)S(=O)(=O)N1CC[C@]2(O)CCN(Cc3cccc(C#N)c3)C[C@@H]2C1`, the cytotoxicity at 10 µM was -4.63%. As for `CN(CC(=O)N1CC(C)(C)[C@](O)(C2CC2)C1)Cc1cccnc1`, the figure is -52%; as for `COc1ccc(Oc2cncc(C3CCCN3C(C)=O)n2)cc1` (configuration not stated), 2.86%; as for `Cc1cc(C)n(CC2CN(CC(=O)N3CCNC3=O)CCO2)n1` (configuration not stated), -2.38%. For `Cn1cnc2c1CCN(Cc1csc(Cc3ccccc3)n1)C2`, the cytotoxicity at 10 µM was -5.4%. In the case of `Cc1ncncc1C(=O)N1CCOC(c2nc(C(C)C)n[nH]2)C1` (configuration not stated) it was -4.98%; in that of `Cc1ccc(NC2CCN(C(=O)CCCc3cccs3)CC2)nn1`, -8.49%; in that of `Cc1ccccc1OCC(=O)N1CCCC(CNS(C)(=O)=O)C1` (configuration not stated), 2.07%. In the case of `Cc1cc(C)n(CC2CCCN2C(=O)c2cnccn2)n1` (configuration not stated) it was 6.41%. As for `CCn1cnnc1CNC(=O)N1CCOCC1`, the figure is 3.66%. Turning to `Cc1nc(C2CCCN(C(=O)c3cccc4c3OCO4)C2)no1` (configuration not stated), the cytotoxicity at 10 µM was 3.39%. In the case of `CCCc1ncc(C(=O)N2CCOC(c3nc(C)n[nH]3)C2)s1` (configuration not stated) it was -0.12%; in that of `Cc1ccccc1CN1CCN(CC(=O)Nc2cccnc2)CC1`, -2.82%.

As to `O=C(N1CCOCC1)N1CCCC2(CCCNC2)C1` (configuration not stated), the cytotoxicity at 10 µM was determined as 0.817%. For `CN(C)Cc1nn(C)c2c1CN(C(=O)c1ccc[nH]1)C2`, the cytotoxicity at 10 µM turned out to be 9.22%. Regarding `O=S(=O)(C1CC1)N1CC[C@H](OCC2CC2)[C@@H]1Cc1cccnc1`, the cytotoxicity at 10 µM came out at 8.13%. `O=C1NCC[C@]12CN(Cc1cccnc1)C[C@H]2c1ccccc1`: the cytotoxicity at 10 µM is -137%. As for `O=C(Nc1ccc(F)cc1)C(c1ccccc1)N1CCOCC1` (configuration not stated), the figure is -3.84%. As for `CNC(=O)CN1CCOCC2(C1)CN(C(=O)CC(C)C)CCO2` (configuration not stated), the figure is 3.94%; as for `COc1ncccc1CN1C[C@@H]2COC[C@]2(COCC(=O)N(C)C)C1`, 7.81%. With `CC(C)Nc1nc2c(cc1C(=O)N(C)C)CCNCC2`, the cytotoxicity at 10 µM is -4.99%. As for `COc1cc(N2CCC3(CCN(C(=O)c4cccnc4)CC3)C2)ncn1`, the figure is -130%. As for `Cn1nc(Cn2cccn2)c2c1CN(C1CCOC1)C2` (configuration not stated), the figure is 6.92%. As for `COc1ncccc1CN1CC[C@]2(C[C@@H](OCc3ccccn3)CO2)C1`, the figure is 4.96%.

In the case of `CN(C)C(=O)N1C[C@H]2CC[C@@H](C1)N(Cc1nnc(-c3ccccc3)o1)C2`, the cytotoxicity at 10 µM worked out at 4.6%.
